Measurements from ChEMBL document CHEMBL4622957, “Green asymmetric synthesis of epoxypeptidomimetics and evaluation as human cathepsin K inhibitors” (Bioorg Med Chem, 2020).
The source made the active and inactive calls. The calls are words filed in the database; no cut-off is given here.

Experiments:
Cathepsin K [1] = biological target: T1, Cathepsin K (Homo sapiens, UniProt P43235); assay: Inhibition of recombinant human cathepsin K using Z-Phe-Arg-MCA as fluorogenic substrate preincubated for 5 mins followed by substrate addition and measured after 5 mins by fluorimetric analysis
T1 sequence (P43235 whole entry): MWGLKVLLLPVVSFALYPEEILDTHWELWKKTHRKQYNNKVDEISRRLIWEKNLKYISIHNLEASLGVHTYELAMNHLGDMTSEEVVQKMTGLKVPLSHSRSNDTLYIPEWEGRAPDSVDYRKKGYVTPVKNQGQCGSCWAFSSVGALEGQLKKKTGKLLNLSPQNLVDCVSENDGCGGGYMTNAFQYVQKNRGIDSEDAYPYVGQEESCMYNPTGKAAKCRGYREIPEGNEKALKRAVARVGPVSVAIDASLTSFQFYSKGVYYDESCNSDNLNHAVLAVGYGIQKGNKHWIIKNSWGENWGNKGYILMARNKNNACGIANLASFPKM
Method in brief: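 Recombinant human CatK, expressed in Pichia pastoris and active-site titrated with E-64, was used at 2 nM in 0.1 M sodium acetate pH 5.5 with 2.5 mM DTT and 2.5 mM EDTA at room temperature. Enzyme and inhibitor were preincubated 5 min, then 10 μM Z-Phe-Arg-MCA was added. Fluorescence (ex 380/em 460 nm) was read for 5 min. Triplicates; % inhibition from initial rates; IC50 from ≥7 inhibitor concentrations.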

Procathepsin L [2] = biological target: T2, Procathepsin L (Homo sapiens, UniProt P07711); assay: Inhibition of cathepsin L (unknown origin) at 25 uM using fluorogenic Z-FR-MCA as substrate preincubated for 5 mins followed by substrate addition by spectrofluorimetric assay relative to control
Target sequence in this assay (P07711 114-333 limits assumed): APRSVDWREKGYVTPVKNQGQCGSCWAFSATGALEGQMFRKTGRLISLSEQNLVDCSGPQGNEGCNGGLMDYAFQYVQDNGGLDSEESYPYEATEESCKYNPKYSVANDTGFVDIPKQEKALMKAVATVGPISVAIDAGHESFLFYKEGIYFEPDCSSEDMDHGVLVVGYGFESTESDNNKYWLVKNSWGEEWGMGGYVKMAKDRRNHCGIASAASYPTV

[3] = biological target: T3, Cathepsin K (Homo sapiens) (UniProt P43235); assay: Mixed type inhibition of recombinant human cathepsin K by Michaelis-Menten plot analysis
T3 sequence (whole entry): T1 sequence (P43235 whole entry)

Cathepsin K [4] = biological target: T1, Cathepsin K; assay: Binding affinity to recombinant human cathepsin K
Procathepsin L [5] = biological target: T2, Procathepsin L; assay: Inhibition of cathepsin L (unknown origin) using fluorogenic Z-FR-MCA as substrate preincubated for 5 mins followed by substrate addition by spectrofluorimetric assay
Target sequence in this assay (P07711 whole entry): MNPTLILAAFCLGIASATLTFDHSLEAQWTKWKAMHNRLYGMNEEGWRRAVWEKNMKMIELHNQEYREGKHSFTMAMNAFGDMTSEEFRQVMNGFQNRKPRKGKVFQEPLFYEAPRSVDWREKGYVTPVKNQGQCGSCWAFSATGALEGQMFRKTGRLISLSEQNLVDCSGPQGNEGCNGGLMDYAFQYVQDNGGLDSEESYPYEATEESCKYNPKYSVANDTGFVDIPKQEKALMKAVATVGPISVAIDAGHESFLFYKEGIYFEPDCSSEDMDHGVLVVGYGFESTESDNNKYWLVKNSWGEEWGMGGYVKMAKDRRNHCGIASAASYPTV

Row | SMILES | IC50 (Cathepsin K [1]) [µM] | inhibition (Procathepsin L [2]) [%] | inhibition [3] | Ki (Cathepsin K [4]) [µM] | IC50 (Procathepsin L [5]) [µM]
1 | CCCCCCC[C@H]1O[C@@H]1C(OC(=O)CCCCCBr)C(=O)NC(C)(C)C (stereo partly drawn) | 3.81 | 0 | – | – | –
2 | CCCCCCC[C@H]1O[C@@H]1C(OC(=O)c1ccc(I)cc1)C(=O)NCCCC (stereo partly drawn) | 3.35 | – | Active | 5.45 | –
3 | CCCCCCC[C@H]1O[C@@H]1C(OC(=O)C1CCCCC1)C(=O)NC(C)(C)C (stereo partly drawn) | 7.6 | 0 | – | – | –
4 | CCCCNC(=O)C([C@H]1O[C@@H]1c1ccccc1)N(Cc1ccccc1)C(=O)c1ccccc1 (stereo partly drawn) | 18.5 | 0 | – | – | –
5 | CCCCNC(=O)C([C@H]1O[C@@H]1c1ccccc1[N+](=O)[O-])N(Cc1ccccc1)C(=O)c1ccccc1 (stereo partly drawn) | – | – | – | – | > 50
6 | CCCCNC(=O)C([C@H]1O[C@@H]1c1ccccc1Br)N(Cc1ccccc1)C(=O)c1ccccc1 (stereo partly drawn) | – | – | – | – | > 50
7 | CCCCCCC[C@H]1O[C@@H]1C(OC(=O)c1ccc(I)cc1)C(=O)NC1CCCCC1 (stereo partly drawn) | – | – | – | – | 5.36
8 | CCCCNC(=O)C([C@H]1O[C@@H]1CC)N(Cc1ccccc1)C(=O)c1ccccc1 (stereo partly drawn) | – | 0 | – | – | –
9 | CCCCNC(=O)C([C@H]1O[C@@H]1c1ccccc1)N(C(=O)c1ccc(I)cc1)C(C)(C)C (stereo partly drawn) | 6.44 | 30 | Active | 9.57 | –
10 | CCCCCCC[C@H]1O[C@@H]1C(OC(=O)c1ccc(I)cc1)C(=O)NC(C)(C)C (stereo partly drawn) | 2.21 | – | – | – | –
